# From PubChem BioAssay
# Only some compounds are listed: those with a hit (about 4.9% of all), similar ones and a draw of the others.
# APP 5'UTR act = activates APP 5'UTR luciferase reporter; 1% of 190,000 active; SH-SY5Y APP 5'UTR luciferase reporter, luminescence; zero percent = DMSO vehicle wells; activation, % at 2 µM; AID 1276;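 active = activation above a set limit, based on mean plus 3 SD of controls, cut at about 140% in these data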
# STAT1 inh = inhibitors of IFN-gamma induced STAT1 signaling | NIH 3T3 STAT1-luciferase reporter, luminescence | inhibition, % at 5.5 µM | 0.35% of 200,000 active;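 active = inhibition above a set limit, the mean inhibition across all tested compounds plus 3 SD, cut at about 34% in these data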;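 note: 0% = IFN-gamma with DMSO and 100% = IFN-gamma with 300 µM nifuroxazide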
# STAT1 act = STAT1 signaling activation; NIH 3T3 STAT1-luciferase reporter, IFN-gamma, luminescence; 100% = IFN-gamma alone, no compound; activation (% of control), % at 5.5 µM; 2.6% of 200,000 active;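 active = activation above the screen-wide mean activation plus 3 SD, cut at about 130% in these data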;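 note: raw ratio to IFN-gamma control signal so 100% means no change and 0% no light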
# NF-kB expr up = raises NF-kB expression in human neuronal cells. NF-kB reporter expression; stronger effect = higher value. fold change at 12.5 µM. 1.6% of 190,000 active. AID 1239; in the data active = fold change above about 3.3
# STAT3 activator = increases IL-6 driven STAT3 reporter signal. U3A cells, IL-6 STAT3-luciferase reporter, luminescence; 100% = signal with IL-6 EC80 alone. 0.91% of 190,000 active. activation (% of control), % at 5.6 µM;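 active = activation above the screen-wide mean of compound activation plus 3 SD, cut at about 130% in these data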;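 note: 0% = background luminescence of wells with medium and substrate only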
#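 System – human U3A cells carrying STAT3-luciferase construct · Probe or stimulus – Interleukin-6, 33 ng/mL · Schedule – compound 1 h, then IL-6 6 h at 37 °C · Signal – luminescence from STAT3-driven luciferase reporter · Evaluation – percent of IL-6-only median luminescence · Benchmarks – IL-6-only high control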
# STAT3 blocker = reduces IL-6 driven STAT3 reporter signal. AID 862. inhibition, % at 5.5 µM. 0.89% of 190,000 active. U3A cells, IL-6 STAT3-luciferase reporter, luminescence; host cell line lacks STAT1;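 active = inhibition above the mean inhibition across all screened compounds plus 3 SD, cut at about 44% in these data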;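 note: 0% = DMSO only wells and 100% = 100 µM nifuroxazide control wells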
# An asterisk follows results filed as active; . = no result given.
SMILES,APP 5'UTR act,STAT1 inh,STAT1 act,NF-kB expr up,STAT3 activator,STAT3 blocker
O=C(N/N=C\CCc1ccccc1)c1ccco1,43.1,-37.6,133.7*,1.19,108.3,-9.1
COc1ccc(CNc2ccc(C)c(C)c2)cc1,25.4,-32.0,129.6*,1.77,105.3,-0.2
CCN(CC)C(=O)Nc1cnc2ccccc2c1,36.8,-9.6,108.8,1.9,106.3,-4.7
CNS(=O)(=O)c1cc(NC(C)=O)c(C)cc1C,-0.9,-6.4,105.7,1.29,99.4,3.0
Cc1ccc2nc(SCC(=O)c3c(N)n(C)c(=O)n(C)c3=O)[nH]c2c1,3.4,6.1,94.4,0.89,93.5,7.9
CC(C)CCNC(=O)c1ccc(Cl)c(NC(=O)Cc2ccccc2)c1,13.3,-0.1,100.1,1.21,100.6,2.1
CCCNc1nc2c(c(=O)n(C)c(=O)n2C)n1CCc1ccccc1,7.1,19.0,82.7,0.76,89.7,14.2
CCOC(=O)C1(Cc2ccccc2C)CCCN(C(=O)c2cc(CC)nn2C)C1 (configuration not stated),4.7,5.8,93.0,1.34,100.6,1.5
COc1cc(/C=N/NC(=O)c2nonc2N)cc(OC)c1OC,9.8,-12.5,110.2,1.1,101.5,5.0
c1ccc(OCc2nc3ccccc3s2)cc1,126.4,-44.8,141.2*,4.26*,109.0,-5.7
CN(C)c1ccc(/C=C2\CCC/C(=C\c3ccccc3)C2=O)cc1,0.9,-0.4,100.4,1.01,92.4,11.6
COC(=O)c1ccc(COC(=O)c2ccccn2)cc1,-2.7,-35.7,132.8*,1.45,103.2,0.3
Cc1ccccc1-n1c(SCC(=O)N/N=C/c2sccc2C)nc2ccccc2c1=O,-16.9,0.6,99.4,0.54,92.2,7.0
CCCc1cc(C(=O)Nc2ccc(C)cc2)no1,21.4,-38.6,134.6*,2.06,90.8,16.2
Oc1c(CN2CCOCC2)cc(COCc2ccccc2)c2cccnc12,-91.8,-21.0,119.0,4.22*,96.3,3.7
Cc1ccc(C(=O)CCNc2ccccc2)o1,-3.7,-43.1,139.8*,1.12,101.4,-1.9
O=C(NCc1ccco1)c1sc2cc(F)ccc2c1Cl,22.1,-6.8,111.2,1.66,81.9,23.6
Cc1cc(OCc2ccc(C(=O)NN=C3CCCC3)cc2)ccc1Cl,-20.4,-33.7,129.8*,1.32,109.9,-7.4
COC(=O)CSc1nc2cc(C)cc(C)c2cc1C#N,8.9,-0.1,100.1,2.39,88.4,17.1
COc1cccc(N2CCN(C(=O)c3ccc4nc(N5CCCCC5)sc4c3)CC2)c1,69.8,-39.7,136.0*,2.28,121.0,-20.8
CN(C)c1nc(NC(C)(C)C)nc(NC(C)(C)C)n1,4.3,3.4,96.2,0.95,99.5,12.1
C=CCn1c(C)cc(C(=O)CSc2nc3ccccc3c(=O)[nH]2)c1C,33.7,-36.8,133.9*,2,80.7,27.6
CCN(CC)CC(C)CNC(=O)CN1C(=O)CSc2ccc(S(=O)(=O)N3CCOCC3)cc21 (configuration not stated),-24.8,-7.9,107.2,1.2,94.1,10.3
c1ccc(-c2cc(-c3nc(-c4ccccn4)no3)c3ccccc3n2)cc1,-1.6,-3.6,103.3,.,80.6,26.1
CC(=C/c1ccc(C(C)C)cc1)/C=N/NC(=O)CSc1ccccn1,50.7,-54.7,148.7*,0.84,134.2*,-39.6
SMILES,APP 5'UTR act,STAT1 inh,STAT1 act,NF-kB expr up,STAT3 activator,STAT3 blocker
COc1ccc(C(=O)/C=C/c2ccc(O)cc2)cc1,12.3,-8.5,106.6,3.57*,.,.
Cc1noc(N)c1C(=O)Nc1ccc(C(C)(C)C)cc1,74.7,-46.9,142.9*,3.97*,98.7,5.7
CCOc1ccc(-n2c(N)c(-c3nc4ccccc4[nH]3)sc2=S)cc1,21.5,1.5,98.6,0.72,90.0,17.0
COc1ccc(C(C)=O)cc1COC(=O)c1cccnc1SC,-1.6,1.8,98.4,3.9*,84.8,18.9
O=C(Nc1cccc(Oc2ccc3c(c2)C(=O)NC3=O)c1)c1cccs1,-22.0,1.8,98.4,0.96,96.8,8.7
COc1ccc(NC(=O)C(=O)NCCO)cc1Cl,-2.8,-10.2,109.0,1.16,97.9,0.0
